Measured values pooled from the literature.
Each line is one published result; the experiments were not run side by side.
Target: Ribosomal protein S6 kinase beta-1 (RPS6KB1, Homo sapiens, UniProt P23443)

Structure (SMILES) | read-out | method | tested at | remaining binding [%]
Cc1c(C(=O)O)cc(-c2ccc(C3CCNCC3)cc2)c2ccc(-c3ccc(C(F)(F)F)cc3)cc12 | binding | competition with immobilised ligand | 1 µM | 100
O=C(Nc1c[nH]nc1C(=O)NC1CCNCC1)c1cc(F)cc(F)c1 | binding | competition with immobilised ligand | 1 µM | 99
COc1cnc(Nc2cccc(S(N)(=O)=O)c2)nc1N1CCN(c2ccccc2)CC1 | binding | competition with immobilised ligand | 1 µM | 94
CN(C)c1ncc(F)c(-c2cnn3ncccc23)n1 | binding |  | 1 µM | 78
O=C(NC[C@@H]1[C@H]2CN(C(=O)OCc3cc(C(F)(F)F)cc(C(F)(F)F)c3)C[C@@H]12)c1ccc2[nH]nnc2c1 | cell-free assay | competition with immobilised ligand | 1 µM | 86
CN(CCCC(F)(F)F)c1nccc(-c2cnn3ncccc23)n1 | binding |  | 1 µM | 100
CCN1CCN(Cc2ccc(C(=O)Nc3ccc(C)c(Oc4ccc5c(c4)CC(=O)N5)c3)cc2C(F)(F)F)CC1 | binding | competition with immobilised ligand | 1 µM | 100
Nc1ncc2c(n1)-c1c([nH]c3ccc(C#CC4CC4)cc13)CCCC2 | binding | competition with immobilised ligand | 1 µM | 72
C[C@H](NC(=O)c1cnc2n1[C@](C)(Cc1ccc(C#N)cc1)C(=O)N2c1cc(Cl)c(F)c(Cl)c1)C(=O)NC1(c2ccccn2)CC1 | cell-free assay | competition with immobilised ligand | 1 µM | 100
C[C@@H](c1ccc(-n2cnc3c(N)ncnc32)cc1)N1CCc2nn(C)c(Cc3ccccc3)c2C1=O | binding | competition with immobilised ligand | 0.1 µM | 67
O=C(c1ccc(Nc2ncc(Cl)c(-c3cc4ccccc4s3)n2)cc1)N1CCC(N2CCCC2)CC1 | binding | competition with immobilised ligand | 1 µM | 37
C[C@H]1CCN(c2nccc(-c3cnn4ncccc34)n2)C1 | binding |  | 1 µM | 81
O=C(NCCCN1CCOCC1)c1ccc(Nc2ncc(Cl)c(-c3ccc(Cl)s3)n2)cc1 | binding | competition with immobilised ligand | 1 µM | 38
C[C@@H](c1cccc(C#N)c1)n1cc(Cl)cc(C(N)=O)c1=N | cell-free assay | competition with immobilised ligand | 1 µM | 100
N[C@@H]1CCN(c2nccc(-c3cnn4ncccc34)n2)C1 | binding |  | 1 µM | 100
CCCOc1ccc([C@H]2[C@H](C(=O)O)[C@@H](c3ccc4c(c3)OCO4)CN2CC(=O)Nc2c(CC)cccc2CC)cc1 | cell-free assay | competition with immobilised ligand | 1 µM | 76
F[C@@H]1CCN(c2nccc(-c3cnn4ncccc34)n2)C1 | binding |  | 1 µM | 100
CCC(=N\O)/C(C)=C/c1ccc(F)cc1 | cell-free assay | competition with immobilised ligand | 1 µM | 66
O=C(c1ccc(Nc2ncc(Cl)c(-c3ccc(Cl)s3)n2)cc1)N1CCC(N2CCCC2)CC1 | binding | competition with immobilised ligand | 1 µM | 21
CN(C)c1nccc(-c2cnn3ncccc23)n1 | binding |  | 1 µM | 100
CNC(=O)[C@@H]1CC[C@@H](n2c(-c3ccc4cnccc4c3)nc3ccc(C(=O)NCc4cccc(C(N)=O)c4)cc32)C1 | binding | competition with immobilised ligand | 1 µM | 87
